Consider 10 compounds from ChEMBL document CHEMBL1212875, “Improved inhibition of the histone acetyltransferase PCAF by an anacardic acid derivative” (Bioorg Med Chem, 2010).

Calls of active or inactive are those of the source. No cut-off for these calls is given here.

Assay [1] has as its target T1, Histone acetyltransferase KAT2B (Homo sapiens, UniProt Q92831). Kind of assay: Inhibition of human recombinant histone acetyltransferase PCAF by ELISA. A digest of the protocol:
(§1)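 Indirect ELISA. Biotinylated histone H4 peptide (300 nM coating) captured on streptavidin wells. Recombinant human PCAF (240 nM solution) preincubated 15 min with inhibitor in 100 mM HEPES pH 7.4, 0.1% BSA, 0.16% Triton X-100. Reaction started with Ac-CoA (40 µM solution) for 15 min. Detection by anti-acetyl-Lys antibody, HRP secondary, TMB, A450. No-inhibitor wells = 100%, no-Ac-CoA = 0%. Triplicate; DMSO stocks.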
(In general: ELISA stands for enzyme-linked immunosorbent assay.)

The target of assay [2] is T1, Histone acetyltransferase KAT2B. Nature of the assay: Inhibition of human recombinant histone deacetylase PCAF at 1 mM by ELISA. The gist of the method:
as §1
Target sequence in this assay (Q92831 whole entry, looked up): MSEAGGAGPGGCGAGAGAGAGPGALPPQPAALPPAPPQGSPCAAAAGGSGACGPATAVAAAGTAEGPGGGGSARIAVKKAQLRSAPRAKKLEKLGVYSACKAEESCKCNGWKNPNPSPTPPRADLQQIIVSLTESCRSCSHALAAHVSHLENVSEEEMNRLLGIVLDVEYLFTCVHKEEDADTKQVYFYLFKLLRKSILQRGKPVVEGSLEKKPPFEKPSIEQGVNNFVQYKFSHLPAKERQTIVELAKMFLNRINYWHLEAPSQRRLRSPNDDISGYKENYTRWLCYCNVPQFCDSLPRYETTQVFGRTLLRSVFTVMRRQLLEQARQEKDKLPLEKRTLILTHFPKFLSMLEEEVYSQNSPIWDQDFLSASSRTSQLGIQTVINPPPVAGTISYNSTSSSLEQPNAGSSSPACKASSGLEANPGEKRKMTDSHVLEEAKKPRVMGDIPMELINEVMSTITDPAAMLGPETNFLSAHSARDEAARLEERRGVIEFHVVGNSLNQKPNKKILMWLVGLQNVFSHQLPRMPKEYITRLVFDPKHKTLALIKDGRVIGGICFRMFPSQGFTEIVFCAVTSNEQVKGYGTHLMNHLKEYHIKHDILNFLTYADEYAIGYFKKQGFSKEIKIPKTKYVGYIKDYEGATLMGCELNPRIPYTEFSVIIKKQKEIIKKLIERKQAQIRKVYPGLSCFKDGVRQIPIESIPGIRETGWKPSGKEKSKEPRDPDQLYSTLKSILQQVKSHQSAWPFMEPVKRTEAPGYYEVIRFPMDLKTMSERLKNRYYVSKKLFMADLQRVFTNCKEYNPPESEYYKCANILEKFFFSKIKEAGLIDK

The target is the same in assay [3]. Nature of the assay: Inhibition of […] in human HepG2 cells assessed as decrease in SAHA-induced histone H4 acetylation levels at 30 uM after 24 hrs by Western blotting. Format: cell-based. A digest of the protocol:
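HepG2 cells in DMEM with 10% heat-inactivated FBS at 37 °C, 5% CO2; grown to ~70% confluency, FBS-starved 16 h, then treated 24 h with 5 µM SAHA plus inhibitor at sub-toxic concentrations. Histones extracted, ~5 µg resolved by SDS-PAGE, immunoblotted with anti-acetyl-histone H4; densitometry with Coomassie loading check. Levels relative to untreated cells (100%), mean ± SEM of three independent experiments.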
Target sequence in this assay (Q92831 whole entry, looked up): as above

Assay [4] has the same target. Nature of the assay: Inhibition of histone acetyltransferase PCAF in human HepG2 cells assessed as decrease in SAHA-induced histone H4 acetylation levels at 60 uM after 24 hrs by Western blotting. For orientation: A western blot detects proteins with antibodies after separation by electrophoresis.
Target sequence in this assay (Q92831 whole entry, looked up): as above

`CCCCCCCCCCCCCCCc1cc(O)cc(O)c1C(=O)O`: in assay [1], the inhibition result is “Active”.

Regarding `O=C(O)c1c(O)cccc1OCc1ccccc1`, the inhibition in assay [2] was 20%.

As to `CCCCCCCCCCc1cc(O)cc(O)c1C(=O)O`, the inhibition entry in assay [1] was “Active”.

In the case of `CCCCCCCCCCc1cccc(O)c1C(=O)O`, the inhibition result in assay [1] is “Active”. Regarding `CCCCCCCc1ccc(CCc2cccc(O)c2C(=O)O)cc1`, the inhibition result in assay [1] was “Active”. The same measure, in the same setting: with `CCCCCOc1ccc(CCc2cccc(O)c2C(=O)O)cc1` the entry was “Active”. `C=CC/C=C\C/C=C\CCCCCCCc1cccc(O)c1C(=O)O` [ANACARDIC ACID]: the inhibition in assay [2] was 40%. Besides, the inhibition result in assay [3], in assay [1] and in assay [4] was “Active” in each case. For the same compound, the IC50 in assay [1] is 1000 µM. Take `CCCCCOc1ccc(/C=C\c2cccc(O)c2C(=O)O)cc1`: the inhibition entry in assay [3] and in assay [4] was “Active” throughout. Further, in assay [1], the IC50 turned out to be 662 µM.

For `CCCCCCCCCCCCCCOc1cccc(O)c1C(=O)O`, the inhibition result in assay [1] is “Active”.

`COc1ccccc1OCCCc1cccc(O)c1C(=O)O`: the inhibition entry in assay [1] is “Active”.

By inhibition is commonly meant the share of the control response that was lost under treatment. Usually IC50 stands for the point on the concentration scale where inhibition reaches its midpoint.
